# Test results published in paper PMC9425296 (Journal of the American Chemical Society, 2022).
# *1 amine or outer side, *2 acyl side, *3 side chain or, on linkers, in order; H or OH if unused. Where a SMILES comes first, the peptide text is derived from it. Bridges are numbered along the chain shown (N, C = ends). [ ]: non-standard residue; d: D form. X1 = O=C([C@@H]1C[C@H](SCc2cccc(C[*:3])c2)CN1[*:1])[*:2]
# What was measured:
# [1] = tested on: OVCAR8 cells (p62, LC3B, GABARAP); test: Western blot of autophagy markers in OVCAR8 cells; format: cell-based; details: OVCAR8, 25 μM peptide plus 10 μM cisplatin, 48 h
# [2] = tested on: five human paralogs in the GABARAP/LC3 family (GABARAP, GABARAP-L1, GABARAP-L2, LC3A, LC3B); test: FP binding across human LC3/GABARAP paralogs; details: fluorescein-tagged peptide
# Method in brief: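 Fluorescence polarization with N-terminally fluorescein-labelled peptides titrated against each recombinant protein (GABARAP, GABARAP-L1, GABARAP-L2, LC3A, LC3B). Kd values come from the FP binding data. Results are the average and standard error of the mean of three or more independent trials.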
structure (smiles),measurement,setting,value
CC(C)C[C@H](NC(=O)[C@@H]1CSCc2cccc(c2)CS[C@H]2C[C@@H](C(=O)N[C@@H](Cc3ccc(O)cc3)C(=O)N[C@@H]([C@@H](C)O)C(=O)N[C@@H](Cc3c[nH]c4ccccc34)C(=O)N[C@@H](CCC(=O)O)C(=O)N1)N(C(=O)[C@H](C)NC(=O)[C@@H](N)CC(=O)O)C2)C(=O)N[C@@H](C)C(=O)N[C@@H](Cc1c[nH]c2ccccc12)C(=O)N1CCC[C@H]1C(N)=O [MP3-meta] (H-DA[X1]YTWECLAWP-NH2; thioether 3-8; N-terminus and C-terminus assumed),LC3B-I level compared to cells treated with cisplatin alone,[1],increased LC3B-I
same,binding to GABARAP and GABARAPL1 (in words),[2],low-to-mid nanomolar range
same,"binding to GABARAP-L2, LC3A and LC3B (in words)",[2],mostly in the micromolar range
